Assays:
[1] = Half life in Sprague-Dawley rat at 2 mg/kg, iv; format: ADME, organism-based; set-up: dose 2 mg/kg, route intravenous; settings: in vivo
[2] = test system: Human immunodeficiency virus; assay: Antiviral activity against wild type HIV H9-3B infected in human MT2 cells assessed as inhibition of viral replication measuring p24 level after 3 days in presence of 10% fetal bovine serum; format: functional; settings: Human immunodeficiency virus 1, MT2, Serum; read-out: CIC95
How it was run: (§1)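 Multiple-cycle spread assay in MT2 cells with wild-type H9IIIB virus. Cells were infected overnight at moi ≈ 0.01 without compound, washed, then cultured 3 days across varying compound concentrations in RPMI 1640 with 10% FBS or 50% NHS. p24 was measured in supernatants. CIC95 is the lowest concentration inhibiting replication ≥95%, as the geometric mean of ≥2 determinations.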

[3] = test system: Human immunodeficiency virus; assay: Antiviral activity against HIV with reverse transcriptase K103N/Y181C double mutant infected in human MT2 cells assessed as inhibition of viral replication measuring p24 level after 3 days in presence of 10% fetal bovine serum; format: functional; settings: Human immunodeficiency virus 1, MT2, Serum, 72 h; read-out: CIC95
How it was run: (§2)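 Multiple-cycle replication (Spread) assay in MT2 cells with H9IIIB-background mutant virus. Cells were infected overnight at moi ≈ 0.01 without compound, washed, then cultured 3 days across a range of compound concentrations in medium with 10% FBS. p24 was measured in supernatants. CIC95 is the lowest concentration inhibiting replication by ≥95%, reported as the geometric mean of ≥2 determinations.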

[4] = target: Human immunodeficiency virus type 1 reverse transcriptase (Human immunodeficiency virus 1, UniProt Q72547, K103N); assay: Inhibition of RNA-dependent DNA polymerase activity of recombinant HIV reverse transcriptase K103N mutant assessed as BrdU incorporation by standard ECL assay
[5] = Clearance in Sprague-Dawley rat at 2 mg/kg, iv; format: ADME, organism-based; set-up: dose 2 mg/kg, route intravenous; settings: in vivo
[6] = test system: Human immunodeficiency virus; assay: Antiviral activity against wild type HIV H9-3B infected in human MT2 cells assessed as inhibition of viral replication measuring p24 level after 3 days in presence of 50% normal human serum; format: functional; settings: Human immunodeficiency virus 1, H9-3B, 72 h, read-out: CIC95; how it was run: as §1
[7] = test system: Human immunodeficiency virus; assay: Antiviral activity against HIV with reverse transcriptase Y181C mutant infected in human MT2 cells assessed as inhibition of viral replication measuring p24 level after 3 days in presence of 10% fetal bovine serum; format: functional; settings: Human immunodeficiency virus 1, MT2, Serum, 72 h; read-out: CIC95; how it was run: as §2
Rattus norvegicus = assay: AUC in Sprague-Dawley rat at 2 mg/kg, iv; format: ADME, organism-based, Plasma; set-up: dose 2 mg/kg, route intravenous; settings: in vivo
[8] = Volume of distribution in Sprague-Dawley rat at 2 mg/kg, iv; format: ADME, organism-based; set-up: dose 2 mg/kg, route intravenous; settings: in vivo
[9] = Inhibition of RNA-dependent DNA polymerase activity of wild type HIV reverse transcriptase assessed as BrdU incorporation by standard ECL assay; set-up: species or system Human immunodeficiency virus
How it was run: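 Purified recombinant wild-type RT polymerase activity was measured using a 500-nt heteropolymeric RNA template and a biotinylated DNA primer. BrdU incorporation was detected with a ruthenylated anti-BrdU antibody by electrochemiluminescence. Ki is the geometric mean of at least two determinations, each within 25% of the mean.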

[10] = test system: Human immunodeficiency virus; assay: Antiviral activity against HIV with reverse transcriptase K103N mutant infected in human MT2 cells assessed as inhibition of viral replication measuring p24 level after 3 days in presence of 10% fetal bovine serum; format: functional; settings: Human immunodeficiency virus 1, MT2, Serum, 72 h; read-out: CIC95; how it was run: as §2

Row | SMILES | half-life [1] | IC95 [2] | IC95 [3] | Ki [4] | clearance [5] | IC95 [6] | IC95 [7] | AUC (Rattus norvegicus) | Vd [8] | Ki [9] | IC95 [10]
1 | N#Cc1cc(Cl)cc(Oc2cc(OCc3noc4nc(N)ccc34)cc(F)c2Cl)c1 | 1.9 h | 11 nM | 833 nM | 0.8 nM | 44.9 mL/min/kg | 103 nM | 31 nM | 0.4 µM | 5.1 L/kg | 0.2 nM | 103 nM
2 | N#Cc1cc(Cl)cc(Oc2cc(OCc3noc4nc(C5=NCCN5)ccc34)ccc2Cl)c1 |  | 309 nM |  | 6.3 nM |  | 309 nM |  |  |  | 2.3 nM | 309 nM
3 | N#Cc1cc(Cl)cc(Oc2cc(OCc3n[nH]c4ncccc34)cc(Cl)c2Cl)c1 | 9.4 h | 18 nM | 277 nM | 4.6 nM | 5.5 mL/min/kg | 103 nM | 31 nM | 3.5 µM | 1.8 L/kg | 2.7 nM | 34 nM
4 | N#Cc1cc(Cl)cc(Oc2cc(OCc3noc4nc(N5CCCCC5)ccc34)ccc2Cl)c1 |  | > 8330 nM |  | 7.2 nM |  |  | > 8330 nM |  |  | 2.2 nM | > 8330 nM
5 | N#Cc1cc(Cl)cc(Oc2cc(F)c(Cl)c(OCc3n[nH]c4nc(N)ccc34)c2)c1 |  | 2780 nM |  | > 910 nM |  | > 8330 nM |  |  |  | 120 nM | > 8330 nM
6 | N#Cc1cc(Cl)cc(Oc2cc(OCc3noc4ncccc34)ccc2Cl)c1 |  | 19 nM | 278 nM | 2.1 nM |  | 103 nM | 93 nM |  |  | 1.6 nM | 103 nM
7 | N#Cc1cc(Cl)cc(Oc2ccc(F)c(OCc3n[nH]c4ncccc34)c2)c1 |  | 3770 nM |  | 350 nM |  | > 8300 nM |  |  |  | 47 nM | > 8300 nM
8 | N#Cc1cc(Cl)cc(Oc2cc(F)c(Cl)c(OCc3n[nH]c4ncccc34)c2)c1 |  | 11 nM | 93 nM | 0.8 nM |  | 103 nM | 31 nM |  |  | 5.2 nM | 11 nM
9 | N#Cc1cc(Cl)cc(Oc2cc(OCc3noc4nc(N5CCOCC5)ccc34)ccc2Cl)c1 |  | 103 nM |  | 8.6 nM |  | 956 nM |  |  |  | 1.8 nM | 926 nM
10 | N#Cc1cc(Cl)cc(Oc2cc(OCc3noc4nc(N)ccc34)ccc2Cl)c1 | 5.8 h | 11 nM | 278 nM | 0.4 nM | 93.4 mL/min/kg | 34 nM | 93 nM | 0.8 µM | 44.7 L/kg | 0.3 nM | 34 nM
11 | N#Cc1cc(Cl)cc(Oc2cc(OCc3n[nH]c4ncccc34)cc(F)c2Cl)c1 |  | 16 nM | 93 nM | 0.9 nM |  | 59 nM | 31 nM |  |  | 0.5 nM | 11 nM
12 | N#Cc1cc(Cl)cc(Oc2cc(OCc3noc4nc(N5CCNCC5)ccc34)ccc2Cl)c1 |  | 33 nM | 833 nM | 3 nM |  | 309 nM | 833 nM |  |  | 1.7 nM | 103 nM
13 | Cc1cc(OCc2n[nH]c3ncccc23)cc(Oc2cc(Cl)cc(C#N)c2)c1Cl |  | 11 nM | 278 nM | 1.9 nM |  | 103 nM | 31 nM |  |  | 0.4 nM | 103 nM
14 | CNc1ccc2c(COc3ccc(Cl)c(Oc4cc(Cl)cc(C#N)c4)c3)noc2n1 | 2 h | 103 nM |  | 0.9 nM | 24.6 mL/min/kg | 103 nM |  | 0.8 µM | 2 L/kg | 0.3 nM | 309 nM
15 | N#Cc1cc(Cl)cc(Oc2cc(F)cc(OCc3n[nH]c4nc(N)ccc34)c2)c1 |  | < 3.8 nM |  | 3.3 nM |  | 103 nM |  |  |  | 2 nM | 309 nM
16 | CN(C)c1ccc2c(COc3ccc(Cl)c(Oc4cc(Cl)cc(C#N)c4)c3)noc2n1 |  | 103 nM |  | 0.9 nM |  | 309 nM |  |  |  | 0.3 nM | 309 nM
17 | N#Cc1cc(Cl)cc(Oc2ccc(Cl)c(OCc3n[nH]c4ncccc34)c2)c1 |  | > 8300 nM |  | 140 nM |  | > 8300 nM |  |  |  | 17 nM | > 8300 nM
18 | N#Cc1cc(Cl)cc(Oc2cc(OCc3noc4nc(-n5ccnc5)ccc34)ccc2Cl)c1 | 1.7 h | 33 nM | 833 nM | 0.8 nM | 26.9 mL/min/kg | 309 nM | 278 nM | 0.7 µM | 2.2 L/kg | 0.2 nM | 103 nM

Source: ChEMBL document CHEMBL1156144, “Biaryl ethers as novel non-nucleoside reverse transcriptase inhibitors with improved potency against key mutant viruses” (J Med Chem, 2009)
